Laboratory results: article PMC5069578 (Journal of Clinical Pharmacology, 2016)
Where a name gives a salt, the structure may show the parent alone. Read-outs that look alike come from different tables or passages of the source.

Key:
[1] = under physiological conditions; cited from earlier work
Safety and tolerability = assay type: in vivo, human
Outline: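 Adverse events recorded throughout treatment and up to 30 days after last dose or start of subsequent antineoplastic therapy, graded by NCI CTCAE v4.03. Safety population comprised all patients given at least 1 dose of test compound (single 4-mg oral doses on days 1 and 15, fasted/fed crossover).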

[2] = ref Takeda, data on file; cited from earlier work
[3] = Biopharmaceutics Classification System; assay type: physicochemical; details: from solubility and permeability
[4] = assay type: in vivo, human; details: for half-life / AUC(0-t) / Cmax / Tmax: human, plasma, 4 mg; for half-life: oral, Geometric mean (%CV) terminal half-life, N = 4; for AUC(0-t) / Cmax / Tmax: po, single 4-mg oral dose, n = 15; for AUC(0-t): Geometric mean AUC0-216 (%CV); for Cmax: Geometric mean Cmax (%CV); for Tmax: Median Tmax (range)
Outline: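 Randomized 2-period, 2-sequence crossover: 4-mg immediate-release capsule on day 1 and day 15, either fasted (~10 h overnight) or fed (high-fat meal begun ≥30 min predose), alternating between periods; no food 4 h postdose. Plasma sampled predose to 216 h, LC-MS/MS (linear 0.5–500 ng/mL). Noncompartmental parameters; log AUC0-216 and Cmax by ANOVA (treatment, sequence, period fixed; patient-within-sequence random), back-transformed LS-mean ratios with 90% CIs.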

[5] = cited from earlier work
[6] = ref Takeda, data on file; cited from earlier work; remark: listed apart in the source
[7] = healthy volunteers and patients with advanced solid tumors; cited from earlier work
[8] = fed vs fasted, ANOVA on log-transformed values

## CC(C)C[C@H](NC(=O)CNC(=O)c1cc(Cl)ccc1Cl)B1OC(=O)C(CC(=O)O)(CC(=O)O)O1 [ixazomib citrate]
[1]
  Hydrolysis to the biologically active boronic acid, ixazomib: rapid hydrolysis

## CC(C)C[C@H](NC(=O)CNC(=O)c1cc(Cl)ccc1Cl)B(O)O [ixazomib]
Safety and tolerability; 3 on-study deaths
  On-study deaths considered related to ixazomib: None
Safety and tolerability; 24 patients
  Drug-related, reversible grade 1 peripheral neuropathy: 1 case
  Patients with TEAEs resulting in dose reduction: 4%
  Patients with any-grade drug-related TEAEs: 83%
  Patients with any-grade drug-related fatigue: 25%
  Patients with any-grade drug-related nausea: 50%
  Patients with any-grade drug-related vomiting: 58%
  Patients with at least 1 grade ≥3 TEAE: 54%
  Patients with at least 1 grade ≥3 drug-related TEAE: 21%
  Patients with drug-related serious AE: 8%
  Patients with grade ≥3 drug-related anemia: 8%
  Patients with grade ≥3 drug-related dehydration: 4%
  Patients with grade ≥3 drug-related fatigue: 4%
  Patients with grade ≥3 drug-related peripheral edema: 4%
  Patients with grade ≥3 drug-related vomiting: 4%
  Patients with vomiting leading to dose modification: 8%
Safety and tolerability; safety population N = 24
  AE leading to discontinuation: 7 (29) n (%)
  Any AE: 24 (100) n (%)
  Any drug-related AE: 20 (83) n (%)
  Any drug-related grade ≥3 AE: 5 (21) n (%)
  Any drug-related serious AE: 2 (8) n (%)
  Any grade ≥3 AE: 13 (54) n (%)
  Any serious AE: 12 (50) n (%)
  Any-grade drug-related AE: anemia: 4 (17) n (%)
  Any-grade drug-related AE: asthenia: 2 (8) n (%)
  Any-grade drug-related AE: chills: 2 (8) n (%)
  Any-grade drug-related AE: constipation: 2 (8) n (%)
  Any-grade drug-related AE: decreased appetite: 3 (13) n (%)
  Any-grade drug-related AE: diarrhea: 3 (13) n (%)
  Any-grade drug-related AE: fatigue: 6 (25) n (%)
  Any-grade drug-related AE: nausea: 12 (50) n (%)
  Any-grade drug-related AE: thrombocytopenia: 2 (8) n (%)
  Any-grade drug-related AE: vomiting: 14 (58) n (%)
  Any-grade drug-related AE: weight loss: 4 (17) n (%)
  Grade ≥3 drug-related AE: anemia: 2 (8) n (%)
  Grade ≥3 drug-related AE: dehydration: 1 (4) n (%)
  Grade ≥3 drug-related AE: fatigue: 1 (4) n (%)
  Grade ≥3 drug-related AE: peripheral edema: 1 (4) n (%)
  Grade ≥3 drug-related AE: vomiting: 1 (4) n (%)
  On-study deaths: 3 (13) n (%)
Safety and tolerability; safety population N = 24, includes follicular rash, intermittent dark skin lesion, macular rash, maculopapular rash, pruritus
  Any-grade drug-related AE: rash: 5 (21) n (%)
[2]
  Permeability: moderate
[3]
  Biopharmaceutics Classification System (BCS) class: class 3
[4]; ANOVA analysis, period 2 (day 15) vs period 1 (day 1)
  Ratio of period 2 AUC to period 1 AUC (period effect): 2.21
[4]; fed vs fasted
  Delay of median Tmax under fed conditions compared with fasted state: approximately 3 hours
  Reduction in peak plasma concentration (Cmax): 69%
  Reduction in total systemic exposure (AUC): 28%
[4]; [8]
  Least-squares geometric mean ratio (90%CI) of AUC0-216 (test/reference): 0.72 (0.58‐0.89)
  Least-squares geometric mean ratio (90%CI) of Cmax (test/reference): 0.31 (0.21‐0.45)
[4]; day 1, fasted
  half-life: 189 h
[4]; day 1, fed
  half-life: 198 h
[4]; fasted (reference)
  AUC(0-t): 1470 ng·h/mL
  Cmax: 77 ng/mL
[4]; fed (test)
  AUC(0-t): 999 ng·h/mL
  Cmax: 22.8 ng/mL
[4]; fasted (reference), immediate-release capsule
  Tmax: 1.02 h
[4]; fed (test, high-calorie high-fat meal)
  Tmax: 4 h
[5]; 226 adult cancer patients, immediate-release capsules, estimated
  Absolute oral bioavailability: 60%
[5]
  Dose and time dependence of PK: dose‐ and time‐independent PK
[6]
  Solubility: highly soluble

## CS(=O)(=O)CCNCc1ccc(-c2ccc3ncnc(Nc4ccc(OCc5cccc(F)c5)c(Cl)c4)c3c2)o1 [lapatinib]
[7]
  Change in bioavailability when administered with a high-fat breakfast: large increases
